Test [1] is described as follows: HUVEC growth inhibition – cell-based, human, primary screen (AID 575;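 active means viability at or below 30% in both replicate assays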;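 further: 100% = median of untreated cell wells with 0.1% DMSO on each plate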). Conditions: HUVEC proliferation, CellTiter-Glo luminescence, 72 h; at 10 µM; stronger effect = lower value. The procedure, abridged: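 System – primary HUVEC, no more than 12 passages · Medium – Low-serum (2% FBS) EBM, supplemented · Times – 72 h exposure, 37 °C, 5% CO2, 30 min RT equilibration · Measured by – luminescent ATP assay · Read-out – % viability relative to median vehicle-well signal on each plate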
Background: ATP-based viability assays read luminescence as a measure of living cells.

Test [2] is described as follows: growth inhibitors of H69AR lung tumor, primary screen, human, duplicate replicates (AID 580;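 active means viability at or under a set limit in both replicates, limit being median viability minus 3 SD, cut at about 48% in these data, passing the limit was not always enough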;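 further: 100% = mean luminescence of untreated wells and 0% = no signal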). Conditions: H69AR lung tumor cells viability, ATP luminescence, 72 h; at 10 µM; stronger effect = lower value.
A short description of test [3]: reversal of MRP1-mediated doxorubicin resistance, pilot screen, H69AR cells, doxorubicin co-treatment (AID 601;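 active means viability loss from added drug above about 55%, and viability with drug at most 40%, in both replicates, limit read from the data, passing the limit was not always enough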). Particulars: CellTiter-Glo, 72 h, at 10 µM; for differential viability (reversal): stronger effect = higher value.
Test [4] can be described thus: 384-well plate pilot, post-Golgi transport modulator project, inhibition of yeast transport mutant growth (AID 636). Conditions: absorbance 615 nm, about 18 h, stronger effect = higher value.
Test [5] is described as follows: growth suppression of yeast trafficking mutant, preliminary HTS, modulators of trafficking downstream of Golgi apparatus project, 1536-format plate, OD 615 nm (AID 637; in the data active means inhibition above about 30%). Conditions: yeast transport mutant growth, absorbance 615 nm, 18 h; stronger effect = higher value.
Setting [6] is: H69AR cells + 2 uM doxorubicin, measured here: viability with 2 uM doxorubicin, stronger effect = lower value.
[7] abbreviates: H69AR cells, compound alone cytotoxicity.

Activity calls are given as the source filed them. Unless noted, no stated cut-off is given here; in the data, active means inhibition above about 31%; inactive means the rest.

These results are taken from PubChem BioAssay.

Turning to `Nc1c(C(=O)NCCN2CCOCC2)c2nc3ccccc3nc2n1-c1ccc2c(c1)OCO2`, the viability (usually a read-out of living cells in per cent, often relative to untreated cells) in test [1] is 51.9% (inactive); in test [2] it was 18.1% (active); in test [3] (setting [6]), 26.8%; in test [3] (setting [7]), 18.1%. Further, the differential viability (reversal) in test [3] (H69AR cells + 2 uM doxorubicin) was -8.75% (inactive). The inhibition (commonly the relative decrease from the control value, in per cent) was -6.27% (inactive) in test [4] and 6.19% (inactive) in test [5].

For `Cc1ccc2[nH]c(=O)c(CN(CCc3ccccc3)Cc3nnnn3CC3CCCO3)cc2c1` (stereo not given), the viability was 77.1% (inactive) in test [1], 78.5% (inactive) in test [2], 78.3% in test [3] (setting [6]) and 78.5% in test [3] (setting [7]). Moreover, in test [3] (H69AR cells + 2 uM doxorubicin), the differential viability (reversal) is 0.205% (inactive). Besides, the values for the inhibition in test [4] and in test [5] were 1.45% (inactive) and -5.87% (inactive), respectively.

For `Nc1nc(C(=O)N2CCOCC2)nn1S(=O)(=O)c1ccc(Cl)cc1`, the viability is 99.1% (inactive) in test [1], 95.2% (inactive) in test [2], 97% in test [3] (setting [6]) and 95.2% in test [3] (setting [7]). Also, in test [3] (H69AR cells + 2 uM doxorubicin), the differential viability (reversal) was -1.83% (inactive). Besides, the inhibition in test [4] is -1.3% (inactive); in test [5], -0.95% (inactive).

`CCCCCn1c(CN(C)Cc2ccccc2)nc2c1c(=O)n(C)c(=O)n2C`: the viability in test [1] is 85.8% (inactive); in test [2], 79.8% (inactive); in test [3] (setting [6]) it was 68.3%; in test [3] (setting [7]), 79.8%. In addition, in test [3] (H69AR cells + 2 uM doxorubicin), the differential viability (reversal) is 11.4% (inactive). Besides, the inhibition in test [4] was 1.45% (inactive); in test [5] it was 4.76% (inactive).

With `COc1ccc(Cc2nc3ccc(S(N)(=O)=O)cc3[nH]2)cc1OC`, the viability in test [1] was 106% (inactive); in test [2], 99.9% (inactive); in test [3] (setting [6]), 85.4%; in test [3] (setting [7]), 99.9%. Further, the differential viability (reversal) in test [3] (H69AR cells + 2 uM doxorubicin) was 14.6% (inactive). Further, the inhibition in test [4] is -2.86% (inactive); in test [5] it was 0.63% (inactive).

Regarding `Cc1nc(NC2=NCN(CCc3ccccc3)CN2)nc2c(C)cccc12`, the viability in test [1] is 81.9% (inactive); in test [2] it was 78% (inactive); in test [3] (setting [6]), 93.7%; in test [3] (setting [7]), 78%. The differential viability (reversal) in test [3] (H69AR cells + 2 uM doxorubicin) was -15.7% (inactive). The inhibition in test [4] was -3.82% (inactive); in test [5], 4.76% (inactive).

For the compound `COc1ccc(OC)c(N2Cc3cc(C)c(C)cc3C2)c1`, the viability in test [1] was 114% (inactive); in test [2] it was 95.3% (inactive); in test [3] (setting [6]), 88.4%; in test [3] (setting [7]) it was 95.3%. In addition, the differential viability (reversal) in test [3] (H69AR cells + 2 uM doxorubicin) was 6.88% (inactive). The inhibition was -6.97% (inactive) in test [4] and 4.44% (inactive) in test [5].

As to `O=C(CCCn1c(=O)c2sccc2n(Cc2ccc(F)cc2)c1=O)NCc1ccco1`, the viability in test [1] is 51.1% (inactive); in test [2], 27.4% (active); in test [3] (setting [6]), 79.4%; in test [3] (setting [7]), 27.4%. Moreover, the differential viability (reversal) in test [3] (H69AR cells + 2 uM doxorubicin) was -52% (inactive). For the same compound, the inhibition was -0.39% (inactive) in test [4] and -4.44% (inactive) in test [5].

With `O=C(Nc1ccc(S(=O)(=O)NCCc2ccccc2)cc1)c1ccc(Br)o1`, the viability in test [1] was 72.4% (inactive); in test [2], 108% (inactive); in test [3] (setting [6]), 91.5%; in test [3] (setting [7]), 108%. In test [3] (H69AR cells + 2 uM doxorubicin), the differential viability (reversal) is 16.8% (inactive). The figures for the inhibition in test [4] and in test [5] were -1.32% (inactive) and -6.35% (inactive), respectively.

Take `CC(=O)NC(Cc1ccc(C)cc1)C(=O)NC1CCN(C(=O)c2cnccn2)CC1` (stereo not given): the viability in test [1] is 110% (inactive); in test [2] it was 93.3% (inactive); in test [3] (setting [6]) it was 91.1%; in test [3] (setting [7]), 93.3%. Also, the differential viability (reversal) in test [3] (H69AR cells + 2 uM doxorubicin) was 2.21% (inactive). Moreover, the results for the inhibition in test [4] and in test [5] were -2.93% (inactive) and 2.22% (inactive), respectively.

As for `COc1ccccc1C(=O)Nc1ccccc1C(=O)N1CCCC1`, the viability in test [1] is 92.3% (inactive); in test [2], 96% (inactive); in test [3] (setting [6]), 84.1%; in test [3] (setting [7]), 96%. Moreover, the differential viability (reversal) in test [3] (H69AR cells + 2 uM doxorubicin) was 11.9% (inactive). The figures for the inhibition in test [4] and in test [5] were -4.68% (inactive) and 1.27% (inactive), respectively.

Turning to `CCCn1c(SCC(=O)Nc2ccccc2C(=O)OC)nc2c1c(=O)n(C)c(=O)n2C`, the viability in test [1] is 94.9% (inactive); in test [2], 84.5% (inactive); in test [3] (setting [6]) it was 82.2%; in test [3] (setting [7]), 84.5%. Moreover, in test [3] (H69AR cells + 2 uM doxorubicin), the differential viability (reversal) was 2.33% (inactive). Further, the inhibition in test [4] is -7.47% (inactive); in test [5] it was 3.02% (inactive).

`COc1cccc(N2CCN(c3ncnc4c3[nH]c3ccc(F)cc34)CC2C)c1` (stereo not given): the viability in test [1] was 2.17% (active); in test [2] it was 3.55% (active); in test [3] (setting [6]) it was 4.56%; in test [3] (setting [7]), 3.55%. Further, the differential viability (reversal) in test [3] (H69AR cells + 2 uM doxorubicin) was -1.01% (inactive). The inhibition in test [4] is 71% (active); in test [5] it was 29.6% (inactive).

In the case of `COc1ccc(Cn2nnnc2C(c2ccncc2)N2CCOCC2)cc1` (stereo not given), the viability is 90.4% (inactive) in test [1], 94.7% (inactive) in test [2], 91.4% in test [3] (setting [6]) and 94.7% in test [3] (setting [7]). Moreover, the differential viability (reversal) in test [3] (H69AR cells + 2 uM doxorubicin) is 3.26% (inactive). Moreover, the values for the inhibition in test [4] and in test [5] were 0.78% (inactive) and 0.95% (inactive), respectively.

`CCCSc1nnc(-c2ccccc2NC(=O)CC)c(=O)[nH]1`: the viability in test [1] is 99.4% (inactive); in test [2], 103% (inactive); in test [3] (setting [6]), 88.1%; in test [3] (setting [7]), 103%. Moreover, the differential viability (reversal) in test [3] (H69AR cells + 2 uM doxorubicin) is 14.4% (inactive). The inhibition was -5.87% (inactive) in test [4] and 3.97% (inactive) in test [5].

Regarding `CS(=O)(=O)N(CC(=O)NC1CC1)c1cccc(F)c1`, the viability in test [1] was 86.5% (inactive); in test [2], 90% (inactive); in test [3] (setting [6]), 84.1%; in test [3] (setting [7]), 90%. Moreover, in test [3] (H69AR cells + 2 uM doxorubicin), the differential viability (reversal) is 5.87% (inactive). The inhibition is -5.19% (inactive) in test [4] and 0% (inactive) in test [5].

Take `O=C(Nc1cc(C(F)(F)F)ccc1Cl)c1cc(C2CC2)on1`: the viability in test [1] was 96.4% (inactive); in test [2] it was 91% (inactive); in test [3] (setting [6]), 87.4%; in test [3] (setting [7]) it was 91%. The differential viability (reversal) in test [3] (H69AR cells + 2 uM doxorubicin) was 3.55% (inactive). For the same compound, the inhibition in test [4] was -3.82% (inactive); in test [5], 0.63% (inactive).

With `CCOc1ccc(OCc2cccc(C(=O)N3CCCC3)c2)cc1`, the viability is 110% (inactive) in test [1], 92.9% (inactive) in test [2], 86% in test [3] (setting [6]) and 92.9% in test [3] (setting [7]). Besides, in test [3] (H69AR cells + 2 uM doxorubicin), the differential viability (reversal) is 6.89% (inactive). The inhibition in test [4] was -4.13% (inactive); in test [5], -3.49% (inactive).

In the case of `COC(=O)Cc1c(C)nc2nc(-c3ccccc3)[nH]n2c1=O`, the viability in test [1] was 90.8% (inactive); in test [2], 102% (inactive); in test [3] (setting [6]), 106%; in test [3] (setting [7]), 102%. Moreover, in test [3] (H69AR cells + 2 uM doxorubicin), the differential viability (reversal) was -4.13% (inactive). For the same compound, the inhibition was 0.53% (inactive) in test [4] and -5.56% (inactive) in test [5].

As to `CCc1nnc(NC(=O)CSc2nc3ccccc3s2)s1`, the viability in test [1] is 93% (inactive); in test [2], 101% (inactive); in test [3] (setting [6]), 91.1%; in test [3] (setting [7]), 101%. Further, in test [3] (H69AR cells + 2 uM doxorubicin), the differential viability (reversal) is 10.1% (inactive). The values for the inhibition in test [4] and in test [5] were -2.24% (inactive) and 0.48% (inactive), respectively.
